Assay results taken from ChEMBL document CHEMBL2177015, “Bicyclization and tethering to albumin yields long-acting peptide antagonists” (J Med Chem, 2012).
Each block holds one molecule with its values, some of them ahead of it. Starred links: 1 amine or outer side, 2 acyl side, 3 side chain; linkers in the order of their positions; H or OH if unused. Positions of bridges follow the written chain, without caps; N, C: chain ends. Residues, ends and D or L forms follow the SMILES beside them. TBMB = c1c(C[*:1])cc(C[*:3])cc1C[*:2]; mXylylene = c1cc(C[*:1])cc(C[*:2])c1; pXylylene = c1cc(C[*:2])ccc1C[*:1]

Assays:
Plasma [1] = assay: Drug degradation in mouse plasma at 50 uM after 24 hrs by RP-HPLC analysis; type: ADME, cell-free
How it was run: (§1)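 Peptide spiked from 1 mM water stock into mouse plasma (final 50 μM) and incubated at 37 °C. Samples taken at 0, 24 and 48 h, mixed 1:1 with water containing 0.1% TFA and stored at −20 °C. Analysed by RP-HPLC on a C8 column with 220 nm absorbance; peaks identified by ESI-MS.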

[2] = (§2) Drug degradation in mouse plasma at 50 uM after 24 to 48 hrs by RP-HPLC analysis; type: ADME, cell-free; settings: read-out: Drug degradation; how it was run: as §1
[3] = Terminal half life in mouse; type: ADME, organism-based; settings: in vivo
How it was run: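 Female BALB/c mice aged 7–9 weeks, given 200 μL of 50 μM in PBS intravenously; 2–3 mice per time point. EDTA plasma sampled up to 320 min or up to 48 h. Conjugate measured by reversed-phase UFLC with fluorescence detection (ex 490, em 525 nm) and by uPA-capture ELISA with antifluorescein detection. Data fitted to a two-compartment model; t1/2 β taken.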

[4] = Terminal half life in rabbit; type: ADME, organism-based, Oryctolagus cuniculus; settings: in vivo
[5] = target: T1, Urokinase-type plasminogen activator (Homo sapiens, UniProt P00749); assay: Inhibition of human uPA using H-Glu-Gly-Arg-pNA as substrate after 1 hr in presence of bovine serum albumin
How it was run: (§3)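 Human urinary low-molecular-weight uPA (1.5 nM) with 2-fold inhibitor dilutions (8 μM to 1.95 nM) at 25 °C. Additive: 0.1% casein (±1.5 μM hSA or mSA), 0.1% ovA or 0.1% bSA. Substrate 50 μM H-Glu-Gly-Arg-pNA; A405 initial rates over 1 h. Ki from Kiapp corrected for substrate; means of ≥3.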

[6] = target: T1, Urokinase-type plasminogen activator; assay: Inhibition of human uPA using H-Glu-Gly-Arg-pNA as substrate after 1 hr in presence of ovalbumin; how it was run: as §3
[7] = target: T1, Urokinase-type plasminogen activator; assay: Inhibition of human uPA using H-Glu-Gly-Arg-pNA as substrate after 1 hr in presence of casein and mouse serum albumin; how it was run: as §3
Plasma [8] = assay: as §2; type: ADME, cell-free; settings: 50 µM; how it was run: as §1
[9] = target: T1, Urokinase-type plasminogen activator; assay: Inhibition of human uPA using H-Glu-Gly-Arg-pNA as substrate after 1 hr in presence of casein and human serum albumin; how it was run: as §3
[10] = target: T1, Urokinase-type plasminogen activator; assay: Inhibition of human uPA; how it was run: as §3
[11] = target: T1, Urokinase-type plasminogen activator; assay: Inhibition of human uPA using H-Glu-Gly-Arg-pNA as substrate after 1 hr in presence of casein; how it was run: as §3
Albumin [12] = target: Albumin (Homo sapiens, UniProt P02768); assay: Binding affinity to human serum albumin by fluorescence polarization assay; type: ADME
How it was run: (§4)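 Proteins serially diluted 3/2-fold in phosphate buffer (10 mM Na2HPO4, pH 7.4, 150 mM NaCl) and mixed 1:1 with fluorescein-labelled peptide. Incubated 30 min at room temperature, then fluorescence polarization read (excitation 480 nm, emission 535 nm). KD from nonlinear regression of anisotropy against total protein concentration using a quadratic binding equation. Done at 25 °C.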

Albumin [13] = target: Albumin (Mus musculus, UniProt P07724); assay: Binding affinity to mouse serum albumin by fluorescence polarization assay; type: ADME; how it was run: as §4
Albumin (Mus musculus, UniProt P07724), sequence (P07724 whole entry): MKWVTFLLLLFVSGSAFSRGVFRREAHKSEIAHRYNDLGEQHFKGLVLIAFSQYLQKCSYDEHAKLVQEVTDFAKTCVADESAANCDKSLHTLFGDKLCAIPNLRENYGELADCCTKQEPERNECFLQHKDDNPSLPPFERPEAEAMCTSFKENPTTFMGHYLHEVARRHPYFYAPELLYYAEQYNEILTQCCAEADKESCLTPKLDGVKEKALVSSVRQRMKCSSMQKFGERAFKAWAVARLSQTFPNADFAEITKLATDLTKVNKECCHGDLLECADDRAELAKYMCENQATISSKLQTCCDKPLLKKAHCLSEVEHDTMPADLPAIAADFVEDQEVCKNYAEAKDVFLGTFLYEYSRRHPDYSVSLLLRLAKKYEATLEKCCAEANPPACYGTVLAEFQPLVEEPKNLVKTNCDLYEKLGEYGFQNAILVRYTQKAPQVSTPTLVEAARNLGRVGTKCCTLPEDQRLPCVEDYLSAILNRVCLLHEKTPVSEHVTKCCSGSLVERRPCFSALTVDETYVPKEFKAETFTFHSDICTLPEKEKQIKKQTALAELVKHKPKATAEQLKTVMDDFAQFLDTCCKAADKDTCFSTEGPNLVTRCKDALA

Albumin (Homo sapiens, UniProt P02768), sequence (P02768 whole entry): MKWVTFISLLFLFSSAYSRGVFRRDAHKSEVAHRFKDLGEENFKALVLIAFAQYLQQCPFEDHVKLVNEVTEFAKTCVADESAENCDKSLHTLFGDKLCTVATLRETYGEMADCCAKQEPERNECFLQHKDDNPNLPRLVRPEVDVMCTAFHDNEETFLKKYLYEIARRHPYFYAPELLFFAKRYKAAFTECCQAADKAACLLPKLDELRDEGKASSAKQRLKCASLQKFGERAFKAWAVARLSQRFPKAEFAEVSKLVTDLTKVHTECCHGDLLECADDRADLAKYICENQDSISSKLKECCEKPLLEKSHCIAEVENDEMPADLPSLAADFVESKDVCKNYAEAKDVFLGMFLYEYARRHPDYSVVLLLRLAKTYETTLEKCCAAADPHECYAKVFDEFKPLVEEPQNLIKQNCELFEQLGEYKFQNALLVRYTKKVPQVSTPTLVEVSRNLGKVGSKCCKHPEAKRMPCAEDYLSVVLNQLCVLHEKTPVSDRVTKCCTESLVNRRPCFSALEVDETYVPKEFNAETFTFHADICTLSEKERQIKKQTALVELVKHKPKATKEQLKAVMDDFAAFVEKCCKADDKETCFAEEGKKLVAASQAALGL

SMILES: CC[C@H](C)[C@H](NC(=O)[C@H](CC(=O)O)NC(=O)[C@H](CCC(=O)O)NC(=O)[C@H](CCSC)NC(=O)[C@H](CC(C)C)NC(=O)[C@H](CCCNC(=N)N)NC(=O)[C@@H](N)CCC(N)=O)C(=O)N[C@@H](CS)C(=O)N[C@@H](CC(C)C)C(=O)N1CCC[C@H]1C(=O)N[C@@H](CCCNC(=N)N)C(=O)N[C@@H](Cc1c[nH]c2ccccc12)C(=O)NCC(=O)N[C@@H](CS)C(=O)N[C@@H](CC(C)C)C(=O)N[C@@H](Cc1c[nH]c2ccccc12)C(=O)N[C@@H](CCC(=O)O)C(=O)N[C@@H](CC(=O)O)C(=O)N[C@@H](CC(=O)O)C(=O)N[C@@H](Cc1ccccc1)C(N)=O
half-life [3]: 19.7 h
half-life [4]: 68.5 h

SMILES: CC(C)[C@@H]1NC(=O)[C@H](CCC(=O)O)NC(=O)[C@H](Cc2ccc(O)cc2)NC(=O)[C@H](CCCN=C(N)N)NC(=O)[C@H](CO)NC(=O)[C@@H](NC(=O)[C@H](C)N)CSCc2cc3cc(c2)CSC[C@H](NC(=O)[C@H](CC(=O)O)NC1=O)C(=O)N[C@@H](CCCN=C(N)N)C(=O)NCC(=O)N[C@@H](CCCN=C(N)N)C(=O)NCC(=O)N[C@@H](CO)C(=O)N[C@@H](C)C(=O)N[C@H](C(=O)NCC(N)=O)CSC3 (H-ACSRYEVDCRGRGSACG-NH2; linker 2-9-16 via TBMB)
Ki [5]: 53 nM
Ki [6]: 56 nM
Ki [7]: 54 nM
Stability (Plasma [8]): Unstable
Ki [9]: 60 nM
Ki [10]: 53 nM
Ki [11]: 52 nM

SMILES: CC(C)[C@H](NC(=O)[C@H](CCC(=O)O)NC(=O)[C@H](Cc1ccc(O)cc1)NC(=O)[C@H](CCCNC(=N)N)NC(=O)[C@H](CO)NC(=O)[C@H](CO)NC(=O)[C@H](C)N)C(=O)N[C@@H](CC(=O)O)C(=O)N[C@@H](CO)C(=O)N[C@@H](CCCNC(=N)N)C(=O)NCC(=O)N[C@@H](CCCNC(=N)N)C(=O)NCC(=O)N[C@@H](CO)C(=O)N[C@@H](C)C(=O)N[C@@H](CO)C(=O)NCC(N)=O (H-ASSRYEVDSRGRGSASG-NH2)
Stability (Plasma [8]): Unstable

SMILES: CC[C@H](C)[C@H](NC(=O)[C@H](CC(C)C)NC(=O)[C@H](CCCNC(=N)N)N[C@@H](CCCCN)C(=O)NCCCCN=[N+]=[N-])C(=O)N[C@@H](CCC(=O)O)C(=O)N[C@@H](CC(=O)O)C(=O)N[C@H](C(=O)N[C@H]1CSSC[C@@H](C(=O)N[C@@H](CC(C)C)C(=O)N[C@@H](Cc2c[nH]c3ccccc23)C(=O)N[C@@H](CCC(=O)O)C(=O)N[C@@H](CC(=O)O)C(=O)N[C@@H](CC(=O)O)C(=O)O)NC(=O)CNC(=O)[C@H](Cc2c[nH]c3ccccc23)NC(=O)[C@H](CCCNC(=N)N)NC(=O)[C@@H]2CCCN2C(=O)[C@H](CC(C)C)NC1=O)[C@@H](C)CC
Kd (Albumin [12]): 321 nM
Kd (Albumin [13]): 24 nM

Other lines, results leading:

Stability (Plasma [1]): Unstable
SMILES: CC(C)[C@@H]1NC(=O)[C@H](CCC(=O)O)NC(=O)[C@H](Cc2ccc(O)cc2)NC(=O)[C@H](CCCNC(=N)N)NC(=O)[C@H](CO)NC(=O)[C@@H](NC(=O)[C@H](C)N)CSCc2cccc(c2)CSC[C@@H](C(N)=O)NC(=O)[C@H](CC(=O)O)NC1=O (H-ACSRYEVDC-NH2; linker 2-9 via mXylylene)

metabolised at 50 µM [2]: 60%
SMILES: CC(C)[C@@H]1NC(=O)[C@H](CCC(=O)O)NC(=O)[C@H](Cc2ccc(O)cc2)NC(=O)[C@H](CCCNC(=N)N)NC(=O)[C@H](CO)NC(=O)[C@@H](NC(=O)[C@H](C)N)CSCc2ccc(cc2)CSC[C@@H](C(=O)NCC(N)=O)NC(=O)[C@H](C)NC(=O)[C@H](CO)NC(=O)CNC(=O)[C@H](CCCNC(=N)N)NC(=O)CNC(=O)[C@H](CCCNC(=N)N)NC(=O)[C@H](CO)NC(=O)[C@H](CC(=O)O)NC1=O (H-ACSRYEVDSRGRGSACG-NH2; linker 2-16 via pXylylene)

Stability (Plasma [1]): Unstable
SMILES: C[C@@H]1NC(=O)[C@H](CO)NC(=O)CNC(=O)[C@H](CCCNC(=N)N)NC(=O)CNC(=O)[C@H](CCCNC(=N)N)NC(=O)[C@@H](N)CSCc2cccc(c2)CSC[C@@H](C(=O)NCC(N)=O)NC1=O (H-CRGRGSACG-NH2; linker 1-8 via mXylylene)
